Columns and labels:
Type in all cases: functional
MDA-MB-231 = assay: Growth inhibition of human MDA-MB-231 cells after 48 hrs by sulforhodamine B assay; details: MDA-MB-231, 48 h
Procedure, shortened: (§1)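 NCI 60-human-tumor-cell-line panel, with compounds tested over a 5-log dose range. Values are taken from dose-response curves as log10 molar concentrations: GI50 is 50% net growth inhibition, TGI is total growth inhibition, and LC50 is 50% net cell death.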

SK-MEL-5 = assay: Growth inhibition of human SK-MEL-5 cells after 48 hrs by sulforhodamine B assay; details: SK-MEL-5, 48 h; procedure, shortened: as §1
SF-295 = assay: Growth inhibition of human SF295 cells after 48 hrs by sulforhodamine B assay; details: SF-295, 48 h; procedure, shortened: as §1
MCF7 [1] = assay: Anticancer activity against human MCF7 cells assessed as cell growth at 100 uM after 48 hrs by sulforhodamine B assay; details: MCF7, 48 h, read-out: Activity
UO-31 = assay: Growth inhibition of human UO31 cells after 48 hrs by sulforhodamine B assay; details: UO-31, 48 h
Procedure, shortened: (§2)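 Run in the NCI 60-human-tumour-cell-line panel, tested over a 5-log dose range. Dose–response curves gave three values per cell line, each as a log10 molar concentration: GI50 (50% inhibition of net cell growth), TGI (total inhibition of net growth) and LC50 (50% net cell death). The mean graph midpoint is the arithmetic mean over all lines, with insensitive lines entered at the highest concentration tested.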

NCI-H460 [2] = assay: Growth inhibition of human NCI-H460 cells after 48 hrs by sulforhodamine B assay; details: NCI-H460, 48 h; procedure, shortened: as §1
OVCAR-3 = assay: Growth inhibition of human OVCAR-3 cells after 48 hrs by sulforhodamine B assay; details: OVCAR-3, 48 h; procedure, shortened: as §1
KM12 = assay: Growth inhibition of human KM12 cells after 48 hrs by sulforhodamine B assay; details: KM12, 48 h; procedure, shortened: as §1
MCF7 [3] = assay: Growth inhibition of human MCF7 cells after 48 hrs by sulforhodamine B assay; details: MCF7, 48 h; procedure, shortened: as §1
SF-268 [4] = assay: Anticancer activity against human SF268 cells assessed as cell growth at 100 uM after 48 hrs by sulforhodamine B assay; details: SF-268, 48 h, read-out: Activity
786-0 = assay: Growth inhibition of human 786-0 cells after 48 hrs by sulforhodamine B assay; details: 786-0, 48 h; procedure, shortened: as §1
UACC-257 = assay: Growth inhibition of human UACC257 cells after 48 hrs by sulforhodamine B assay; details: UACC-257, 48 h; procedure, shortened: as §2
CAKI-1 = assay: Growth inhibition of human Caki1 cells after 48 hrs by sulforhodamine B assay; details: CAKI-1, 48 h; procedure, shortened: as §1
NCI-H322M = assay: Growth inhibition of human NCI-H322M cells after 48 hrs by sulforhodamine B assay; procedure, shortened: as §1
IGROV-1 = assay: Growth inhibition of human IGROV1 cells after 48 hrs by sulforhodamine B assay; details: IGROV-1, 48 h; procedure, shortened: as §1
HOP-62 = assay: Growth inhibition of human HOP62 cells after 48 hrs by sulforhodamine B assay; details: HOP-62, 48 h; procedure, shortened: as §1
PC-3 = assay: Growth inhibition of human PC3 cells after 48 hrs by sulforhodamine B assay; details: PC-3, 48 h; procedure, shortened: as §1
NCI-H460 [5] = assay: Anticancer activity against human NCI-H460 cells assessed as cell growth at 100 uM after 48 hrs by sulforhodamine B assay; details: NCI-H460, 48 h, read-out: Activity
OVCAR-5 = assay: Growth inhibition of human OVCAR5 cells after 48 hrs by sulforhodamine B assay; details: OVCAR-5, 48 h; procedure, shortened: as §1
SNB-19 = assay: Growth inhibition of human SNB19 cells after 48 hrs by sulforhodamine B assay; details: SNB-19, 48 h; procedure, shortened: as §2
NCI-H522 = assay: Growth inhibition of human NCI-H522 cells after 48 hrs by sulforhodamine B assay; details: NCI-H522, 48 h; procedure, shortened: as §1
TK-10 = assay: Growth inhibition of human TK10 cells after 48 hrs by sulforhodamine B assay; details: TK-10, 48 h; procedure, shortened: as §2
SF-268 [6] = assay: Growth inhibition of human SF268 cells after 48 hrs by sulforhodamine B assay; details: SF-268, 48 h; procedure, shortened: as §1
MDA-MB-435 = assay: Growth inhibition of human MDA-MB-435 cells after 48 hrs by sulforhodamine B assay; details: MDA-MB-435, 48 h; procedure, shortened: as §1
SK-OV-3 = assay: Growth inhibition of human SKOV3 cells after 48 hrs by sulforhodamine B assay; details: SK-OV-3, 48 h; procedure, shortened: as §1
OVCAR-4 = assay: Growth inhibition of human OVCAR4 cells after 48 hrs by sulforhodamine B assay; details: OVCAR-4, 48 h; procedure, shortened: as §1
COLO 205 = assay: Growth inhibition of human COLO205 cells after 48 hrs by sulforhodamine B assay; details: COLO 205, 48 h; procedure, shortened: as §1
U-251 = assay: Growth inhibition of human U251 cells after 48 hrs by sulforhodamine B assay; details: U-251, 48 h; procedure, shortened: as §2
OVCAR-8 = assay: Growth inhibition of human OVCAR8 cells after 48 hrs by sulforhodamine B assay; details: OVCAR-8, 48 h; procedure, shortened: as §1
[7] = Growth inhibition of human Hs 578T cells after 48 hrs by sulforhodamine B assay; procedure, shortened: as §1
[8] = read-out: pLC50 (the source's name) (converted)

Work on `Nc1cc(N)c2nc(-c3ccccc3)c(Oc3ccc(Cl)c(Cl)c3)nc2c1` yielded a GI50 (MDA-MB-231) of 10.2 µM, a CC50 (MDA-MB-231; [8]) of 66.1 µM and a TGI (MDA-MB-231; read-out: pTGI (converted)) of 26.3 µM. The GI50 (SK-MEL-5) was 9.77 µM, the CC50 (SK-MEL-5; [8]) was 83.2 µM and the TGI (SK-MEL-5; read-out: pTGI (converted)) was 28.8 µM. The GI50 (SF-295) was 13.8 µM, the LC50 (50% net cell kill) (SF-295) was 69.2 µM and the TGI (SF-295; read-out: pTGI (converted)) was 30.9 µM. It also gave a growth at 100 µM (MCF7 [1]) of 2%, a GI50 (UO-31) of 4.07 µM and a CC50 (UO-31; [8]) greater than 100 µM. The TGI (UO-31; read-out: pTGI (converted)) was greater than 100 µM, the GI50 (NCI-H460 [2]) was 18.2 µM and the LC50 (50% net cell kill) (NCI-H460 [2]) was greater than 100 µM. It also gave a TGI (NCI-H460 [2]; read-out: pTGI (converted)) of 70.8 µM, a GI50 (OVCAR-3) of 10.7 µM and a CC50 (OVCAR-3; [8]) of 66.1 µM. The TGI (OVCAR-3; read-out: pTGI (converted)) was 26.9 µM, the GI50 (KM12) was 6.31 µM and the LC50 (50% net cell kill) (KM12) was greater than 100 µM. For the same compound, the TGI (KM12; read-out: pTGI (converted)) was 39.8 µM, the GI50 (MCF7 [3]) was 14.1 µM and the CC50 (MCF7 [3]; [8]) was greater than 100 µM. For the same compound, the TGI (MCF7 [3]; read-out: pTGI (converted)) was 70.8 µM, the growth at 100 µM (SF-268 [4]) was 0% and the GI50 (786-0) was 12.6 µM. It also gave a CC50 (786-0; [8]) greater than 100 µM, a TGI (786-0; read-out: pTGI (converted)) of 44.7 µM and a GI50 (UACC-257) of 28.2 µM. It also gave a CC50 (UACC-257; [8]) greater than 100 µM, a TGI (UACC-257; read-out: pTGI (converted)) of 87.1 µM and a GI50 (CAKI-1) of 15.8 µM. It also gave a CC50 (CAKI-1; [8]) greater than 100 µM, a TGI (CAKI-1; read-out: pTGI (converted)) greater than 100 µM and a GI50 (NCI-H322M) of 21.4 µM. The LC50 (NCI-H322M) was greater than 100 µM, the TGI (NCI-H322M; read-out: pTGI (converted)) was 58.9 µM and the GI50 (IGROV-1) was 11.5 µM. For the same compound, the CC50 (IGROV-1; [8]) was 91.2 µM, the TGI (IGROV-1; read-out: pTGI (converted)) was 32.4 µM and the GI50 (HOP-62) was 17 µM. The LC50 (HOP-62) was 85.1 µM, the TGI (HOP-62; read-out: pTGI (converted)) was 38 µM and the GI50 (PC-3) was 3.02 µM. For the same compound, the CC50 (PC-3; [8]) was greater than 100 µM, the TGI (PC-3; read-out: pTGI (converted)) was 14.5 µM and the growth at 100 µM (NCI-H460 [5]) was 0%. The GI50 (OVCAR-5) was 25.1 µM, the CC50 (OVCAR-5; [8]) was greater than 100 µM and the TGI (OVCAR-5; read-out: pTGI (converted)) was 58.9 µM. It also gave a GI50 (SNB-19) of 20.9 µM, an LC50 (SNB-19) greater than 100 µM and a TGI (SNB-19; read-out: pTGI (converted)) of 52.5 µM. The GI50 (NCI-H522) was 8.32 µM, the LC50 (NCI-H522) was greater than 100 µM and the TGI (NCI-H522; read-out: pTGI (converted)) was 33.9 µM. The GI50 (TK-10) was 24.5 µM, the CC50 (TK-10; [8]) was greater than 100 µM and the TGI (TK-10; read-out: pTGI (converted)) was 63.1 µM. It also gave a GI50 (SF-268 [6]) of 17 µM, an LC50 (SF-268 [6]) greater than 100 µM and a TGI (SF-268 [6]; read-out: pTGI (converted)) of 52.5 µM. It also gave a GI50 (MDA-MB-435) of 5.01 µM, a CC50 (MDA-MB-435; [8]) of 93.3 µM and a TGI (MDA-MB-435; read-out: pTGI (converted)) of 20.9 µM. It also gave a GI50 (SK-OV-3) of 24 µM, a CC50 (SK-OV-3; [8]) greater than 100 µM and a TGI (SK-OV-3; read-out: pTGI (converted)) of 66.1 µM. It also gave a GI50 (OVCAR-4) of 33.1 µM, a CC50 (OVCAR-4; [8]) greater than 100 µM and a TGI (OVCAR-4; read-out: pTGI (converted)) greater than 100 µM. For the same compound, the GI50 (COLO 205) was 20.4 µM, the LC50 (50% net cell kill) (COLO 205) was greater than 100 µM and the TGI (COLO 205; read-out: pTGI (converted)) was 67.6 µM. It also gave a GI50 (U-251) of 12 µM, an LC50 (50% net cell kill) (U-251) of 83.2 µM and a TGI (U-251; read-out: pTGI (converted)) of 31.6 µM. For the same compound, the GI50 (OVCAR-8) was 28.2 µM, the CC50 (OVCAR-8; [8]) was greater than 100 µM and the TGI (OVCAR-8; read-out: pTGI (converted)) was 89.1 µM. The GI50 [7] was 10.7 µM, the CC50 [7, 8] was greater than 100 µM and the TGI ([7]; read-out: pTGI (converted)) was 33.9 µM.
